Results as given in ChEMBL document CHEMBL1649395, “Synthesis and antibacterial activity of novel ketolides with 11,12-sulfur contained aryl alkyl side chains” (2011).
In brackets after ≈: the same amount, converted by molar mass.

Experiments:
Type in all cases: functional
Streptococcus pneumoniae [1] = assay: Antibacterial activity against erythromycin-susceptible Streptococcus pneumoniae ATCC 49619 by broth microdilution method
Method in brief: (§1)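 Strains were ATCC reference strains or clinical isolates from China's national antimicrobial resistance surveillance network (MOHNARIN). In vitro activity was measured by broth microdilution following NCCLS recommendations. Results are reported as minimum inhibitory concentration (MIC) in mg/L.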

[2] = system: Staphylococcus epidermidis; assay: Antibacterial activity against methicillin-resistant Staphylococcus epidermidis 07R066 by broth microdilution method
Method in brief: (§2)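 Clinical isolates were supplied by China's Ministry of Health National Antimicrobial Resistance Investigation Net (MOHNARIN). Activity was reported as minimum inhibitory concentration (MIC), determined by broth microdilution following NCCLS recommendations.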

[3] = system: Staphylococcus epidermidis; assay: Antibacterial activity against methicillin-susceptible Staphylococcus epidermidis 07T202 by broth microdilution method; method in brief: as §1
Staphylococcus aureus [4] = assay: Antibacterial activity against methicillin-susceptible Staphylococcus aureus ATCC 29213 by broth microdilution method; method in brief: as §1
Streptococcus pyogenes [5] = assay: Antibacterial activity against erythromycin-susceptible Streptococcus pyogenes 07U086 by broth microdilution method; method in brief: as §1
Haemophilus influenzae [6] = assay: Antibacterial activity against erythromycin-susceptible Haemophilus influenzae 07O339 by broth microdilution method; method in brief: as §1
Haemophilus influenzae [7] = assay: Antibacterial activity against erythromycin-susceptible Haemophilus influenzae 07O114 by broth microdilution method; method in brief: as §1
Haemophilus influenzae [8] = assay: Antibacterial activity against erythromycin-susceptible Haemophilus influenzae ATCC 49247 by broth microdilution method; method in brief: as §1
Staphylococcus aureus [9] = assay: Antibacterial activity against methicillin-susceptible Staphylococcus aureus ANS46 by broth microdilution method; method in brief: as §1
[10] = system: Staphylococcus epidermidis; assay: Antibacterial activity against methicillin-susceptible Staphylococcus epidermidis 07C134 by broth microdilution method; method in brief: as §2
Haemophilus influenzae [11] = assay: Antibacterial activity against erythromycin-susceptible Haemophilus influenzae 07O394 by broth microdilution method; method in brief: as §1
[12] = system: Staphylococcus epidermidis; assay: Antibacterial activity against methicillin-resistant Staphylococcus epidermidis 07A066 by broth microdilution method; method in brief: as §2
Streptococcus pyogenes [13] = assay: Antibacterial activity against erythromycin-susceptible Streptococcus pyogenes 07U084 by broth microdilution method; method in brief: as §1
Streptococcus pneumoniae [14] = assay: Antibacterial activity against erythromycin-susceptible Streptococcus pneumoniae 07H252 by broth microdilution method; method in brief: as §1
Streptococcus pyogenes [15] = assay: Antibacterial activity against erythromycin-resistant Streptococcus pyogenes 03-233 by broth microdilution method; method in brief: as §2
Streptococcus pneumoniae [16] = assay: Antibacterial activity against erythromycin-resistant Streptococcus pneumoniae 07P390 by broth microdilution method; method in brief: as §2
Streptococcus pyogenes [17] = assay: Antibacterial activity against erythromycin-resistant Streptococcus pyogenes 01-533 by broth microdilution method; method in brief: as §2
Streptococcus pneumoniae [18] = assay: Antibacterial activity against erythromycin-resistant Streptococcus pneumoniae 07D201 by broth microdilution method; method in brief: as §2

Compound	MIC (Streptococcus pneumoniae [1]) [µg/mL]	MIC [2] [µg/mL]	MIC [3] [µg/mL]	MIC (Staphylococcus aureus [4]) [µg/mL]	MIC (Streptococcus pyogenes [5]) [µg/mL]	MIC (Haemophilus influenzae [6]) [µg/mL]	MIC (Haemophilus influenzae [7]) [µg/mL]	MIC (Haemophilus influenzae [8]) [µg/mL]	MIC (Staphylococcus aureus [9]) [µg/mL]	MIC [10] [µg/mL]	MIC (Haemophilus influenzae [11]) [µg/mL]	MIC [12] [µg/mL]	MIC (Streptococcus pyogenes [13]) [µg/mL]	MIC (Streptococcus pneumoniae [14]) [µg/mL]	MIC (Streptococcus pyogenes [15]) [µg/mL]	MIC (Streptococcus pneumoniae [16]) [µg/mL]	MIC (Streptococcus pyogenes [17]) [µg/mL]	MIC (Streptococcus pneumoniae [18]) [µg/mL]
CCCc1cnc(SCCCN2C(=O)O[C@]3(C)[C@@H](CC)OC(=O)[C@H](C)C(=O)[C@H](C)[C@@H](O[C@@H]4O[C@H](C)C[C@H](N(C)C)[C@H]4O)[C@@](C)(OC)C[C@@H](C)C(=O)[C@H](C)[C@@H]23)nc1	0.125 (≈ 0.155 µM)	0.5 (≈ 0.62 µM)	> 16	0.5 (≈ 0.62 µM)	0.125 (≈ 0.155 µM)	16 (≈ 19.8 µM)	16 (≈ 19.8 µM)	16 (≈ 19.8 µM)	> 16	0.5 (≈ 0.62 µM)	16 (≈ 19.8 µM)	1 (≈ 1.24 µM)	0.125 (≈ 0.155 µM)					
CC[C@H]1OC(=O)[C@H](C)C(=O)[C@H](C)[C@@H](O[C@@H]2O[C@H](C)C[C@H](N(C)C)[C@H]2O)[C@@](C)(OC)C[C@@H](C)C(=O)[C@H](C)[C@H]2N(CCCSc3nccs3)C(=O)O[C@]12C	0.031 (≈ 0.0403 µM)	0.062 (≈ 0.0805 µM)	> 32	0.125 (≈ 0.162 µM)	≤ 0.016	4 (≈ 5.19 µM)	4 (≈ 5.19 µM)	4 (≈ 5.19 µM)	> 32	0.125 (≈ 0.162 µM)	4 (≈ 5.19 µM)	0.125 (≈ 0.162 µM)	≤ 0.016	0.5 (≈ 0.649 µM)	> 32	0.25 (≈ 0.325 µM)	0.5 (≈ 0.649 µM)	> 32
CC[C@H]1OC(=O)[C@H](C)C(=O)[C@H](C)[C@@H](O[C@@H]2O[C@H](C)C[C@H](N(C)C)[C@H]2O)[C@@](C)(OC)C[C@@H](C)C(=O)[C@H](C)[C@H]2N(CCCSc3nc(-c4cccnc4)c[nH]3)C(=O)O[C@]12C	0.062 (≈ 0.0747 µM)	0.125 (≈ 0.151 µM)	32 (≈ 38.6 µM)	0.125 (≈ 0.151 µM)	0.031 (≈ 0.0373 µM)	2 (≈ 2.41 µM)	2 (≈ 2.41 µM)	2 (≈ 2.41 µM)	> 32	0.125 (≈ 0.151 µM)	2 (≈ 2.41 µM)	0.125 (≈ 0.151 µM)	0.031 (≈ 0.0373 µM)	0.25 (≈ 0.301 µM)	1 (≈ 1.2 µM)	0.031 (≈ 0.0373 µM)	0.125 (≈ 0.151 µM)	4 (≈ 4.82 µM)
CC[C@H]1OC(=O)[C@H](C)C(=O)[C@H](C)[C@@H](O[C@@H]2O[C@H](C)C[C@H](N(C)C)[C@H]2O)[C@@](C)(OC)C[C@@H](C)C(=O)[C@H](C)[C@H]2N(CCCSc3nnc(C)s3)C(=O)O[C@]12C	≤ 0.016	2 (≈ 2.55 µM)	> 32	0.25 (≈ 0.318 µM)	0.031 (≈ 0.0395 µM)	2 (≈ 2.55 µM)	2 (≈ 2.55 µM)	2 (≈ 2.55 µM)	> 32	0.125 (≈ 0.159 µM)	2 (≈ 2.55 µM)	0.125 (≈ 0.159 µM)	≤ 0.016	≤ 0.016	> 32	0.125 (≈ 0.159 µM)	1 (≈ 1.27 µM)	16 (≈ 20.4 µM)
CC[C@H]1OC(=O)[C@H](C)C(=O)[C@H](C)[C@@H](O[C@@H]2O[C@H](C)C[C@H](N(C)C)[C@H]2O)[C@@](C)(OC)C[C@@H](C)C(=O)/C(C)=C/[C@]1(C)OC(=O)NCCCSc1nc2ccccc2o1	2 (≈ 2.49 µM)	4 (≈ 4.98 µM)	> 16	4 (≈ 4.98 µM)	2 (≈ 2.49 µM)	> 16	> 16	> 16	> 16	4 (≈ 4.98 µM)	> 16	4 (≈ 4.98 µM)	2 (≈ 2.49 µM)	16 (≈ 19.9 µM)	> 16	> 16	> 16	> 16
CC[C@H]1OC(=O)[C@H](C)C(=O)[C@H](C)[C@@H](O[C@@H]2O[C@H](C)C[C@H](N(C)C)[C@H]2O)[C@@](C)(OC)C[C@@H](C)C(=O)/C(C)=C/[C@]1(C)OC(=O)NCCCSc1ncnc2[nH]ncc12	0.5 (≈ 0.621 µM)	0.5 (≈ 0.621 µM)	> 16	0.5 (≈ 0.621 µM)	0.25 (≈ 0.311 µM)	> 16	> 16	> 16	> 16	0.5 (≈ 0.621 µM)	> 16	0.5 (≈ 0.621 µM)	0.25 (≈ 0.311 µM)	8 (≈ 9.94 µM)	> 16	16 (≈ 19.9 µM)	8 (≈ 9.94 µM)	> 16
CC[C@H]1OC(=O)[C@H](C)C(=O)[C@H](C)[C@@H](O[C@@H]2O[C@H](C)C[C@H](N(C)C)[C@H]2O)[C@@](C)(OC)C[C@@H](C)C(=O)[C@H](C)[C@H]2N(CCCSc3ccoc3C)C(=O)O[C@]12C	0.031 (≈ 0.0404 µM)	0.25 (≈ 0.326 µM)	> 16	0.25 (≈ 0.326 µM)	0.125 (≈ 0.163 µM)	16 (≈ 20.9 µM)	8 (≈ 10.4 µM)	16 (≈ 20.9 µM)	> 16	0.25 (≈ 0.326 µM)	16 (≈ 20.9 µM)	0.25 (≈ 0.326 µM)	0.125 (≈ 0.163 µM)	1 (≈ 1.3 µM)	> 16	0.25 (≈ 0.326 µM)	0.5 (≈ 0.652 µM)	> 16
